Experimental data: ChEMBL document CHEMBL4428107 (Bioorg Med Chem, 2016)

How the values were obtained:
Histone deacetylase 1 = Histone deacetylase 1 (Homo sapiens, UniProt Q13547); experiment: Inhibition of recombinant full length C-terminal FLAG-tagged/C-terminal His-tagged human HDAC1 using fluorogenic substrate by fluorescence assay
Procedure, shortened: (§1)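 Outsourced HDAC isozyme panel run under proprietary protocols. Each compound was tested at 10 μM and 5 μM, using HDAC substrate 3 at 10 μM, with fluorescence read-out. […] IC50 range was bracketed from % inhibition at the two concentrations.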

Histone deacetylase 2 [1] = target: T1, Histone deacetylase 2 (Homo sapiens, UniProt Q92769); experiment: Inhibition of full length recombinant human HDAC2 expressed in baculovirus expression system using fluorogenic peptide RHKK(Ac) as substrate by fluorescence assay
T1 sequence (Q92769 whole entry): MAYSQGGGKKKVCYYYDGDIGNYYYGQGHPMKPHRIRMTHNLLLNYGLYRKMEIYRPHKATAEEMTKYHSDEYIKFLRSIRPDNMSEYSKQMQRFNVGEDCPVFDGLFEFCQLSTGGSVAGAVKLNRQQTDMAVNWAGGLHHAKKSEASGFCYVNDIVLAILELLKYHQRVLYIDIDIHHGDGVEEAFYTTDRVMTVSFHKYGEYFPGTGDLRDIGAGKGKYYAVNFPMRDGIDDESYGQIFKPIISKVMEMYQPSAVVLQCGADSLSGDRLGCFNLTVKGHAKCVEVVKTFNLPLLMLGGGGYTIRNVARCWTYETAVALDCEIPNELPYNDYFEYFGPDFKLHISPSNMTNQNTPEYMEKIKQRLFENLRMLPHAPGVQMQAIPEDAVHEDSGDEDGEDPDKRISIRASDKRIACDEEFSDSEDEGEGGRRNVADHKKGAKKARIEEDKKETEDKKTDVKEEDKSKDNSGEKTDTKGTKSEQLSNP

HCT-116 = experiment: Antiproliferative activity against human HCT116 cells assessed as reduction in cell viability after 72 hrs by MTS-PMS assay; format: functional; details: Homo sapiens, HCT-116, 72 h
Procedure, shortened: (§2)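 MTS-PMS viability test. Cells were seeded at 3,000/well and left 24 h at 37 °C, 5% CO2, then exposed to compound for 72 h. Screening was at 50 μM for HCT116 and MCF-7 and […], with final DMSO ≤1%. MTS:PMS was mixed 20:1, added for 3 h, and absorbance read at 490 nm. At least two independent runs were done, each in triplicate.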

MCF7 = experiment: Antiproliferative activity against human MCF7 cells assessed as reduction in cell viability after 72 hrs by MTS-PMS assay; details: MCF7, 72 h
MDA-MB-231 = experiment: Antiproliferative activity against human MDA-MB-231 cells assessed as reduction in cell viability after 72 hrs by MTS-PMS assay; format: functional; details: MDA-MB-231, 72 h; procedure, shortened: as §2
MOLT-4 = experiment: Antiproliferative activity against human MOLT4 cells assessed as reduction in cell viability after 70 hrs by Quanti-blue assay; format: functional; details: Homo sapiens, MOLT-4, 70 h
Procedure, shortened: (§3)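 Quanti-Blue viability kit. HuT-78 and Molt-4 cells were grown in RPMI-1640 and seeded at 10^5 cells/mL. Compounds were screened at 50 μM for 70 h, with detection reagent present for the final 2 h. Fluorescence was read at ex 530/em 590 nm. IC50 from dose-response came from linear regression. Three independent runs.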

HuT78 = experiment: Antiproliferative activity against human HUT78 cells assessed as reduction in cell viability after 70 hrs by Quanti-blue assay; format: functional; details: Homo sapiens, HuT78, 70 h; procedure, shortened: as §3
[2] = Antiproliferative activity against human PBMC assessed as reduction in cell viability after 70 hrs by Quanti-blue assay; format: cell-based
Procedure, shortened: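 QB fluorescence viability assay; hPBMCs purified by density centrifugation from purchased human blood, stored frozen, resuspended in RPMI-1640 with 10% heat-inactivated FBS, HEPES, pyruvate, non-essential amino acids and BME; seeded at 10^6 cells/mL. Compounds at 50 μM, 70 h plus 2 h with detection reagent; λex 530/λem 590 nm. Three independent repeats.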

Histone deacetylase 2 [3] = target: T1, Histone deacetylase 2; experiment: Inhibition of recombinant full length C-terminal His-tagged human HDAC2 expressed in baculovirus expression system using fluorogenic substrate by fluorescence assay
[4] = Immunomodulatory activity in human TALL-104 cells assessed as effect on degranulation by measuring augmentation of CD3-stimulated anti-LAMP fluorescence at 100 uM preincubated for 30 mins followed by anti-LAMP addition and incubated for 50 mins in the dark by flow cytometric analysis relative to control; format: functional
[5] = target: Histone deacetylase 3/Nuclear receptor corepressor 2 (HDAC3/NCoR2) (Homo sapiens, UniProt O15379); experiment: Inhibition of recombinant full length C-terminal His-tagged human HDAC3/GST-tagged human Ncor2 (395 to 489 residues) expressed in baculovirus expression system using fluorogenic substrate by fluorescence assay; procedure, shortened: as §1
Histone deacetylase 4 = Histone deacetylase 4 (Homo sapiens, UniProt P56524); experiment: Inhibition of recombinant C-terminal His-tagged/N-terminal GST-tagged human HDAC4 (627 to 1084 residues) expressed in baculovirus expression system using fluorogenic substrate by fluorescence assay
Sequence of Histone deacetylase 4 (P56524 whole entry, the tested form may be a part): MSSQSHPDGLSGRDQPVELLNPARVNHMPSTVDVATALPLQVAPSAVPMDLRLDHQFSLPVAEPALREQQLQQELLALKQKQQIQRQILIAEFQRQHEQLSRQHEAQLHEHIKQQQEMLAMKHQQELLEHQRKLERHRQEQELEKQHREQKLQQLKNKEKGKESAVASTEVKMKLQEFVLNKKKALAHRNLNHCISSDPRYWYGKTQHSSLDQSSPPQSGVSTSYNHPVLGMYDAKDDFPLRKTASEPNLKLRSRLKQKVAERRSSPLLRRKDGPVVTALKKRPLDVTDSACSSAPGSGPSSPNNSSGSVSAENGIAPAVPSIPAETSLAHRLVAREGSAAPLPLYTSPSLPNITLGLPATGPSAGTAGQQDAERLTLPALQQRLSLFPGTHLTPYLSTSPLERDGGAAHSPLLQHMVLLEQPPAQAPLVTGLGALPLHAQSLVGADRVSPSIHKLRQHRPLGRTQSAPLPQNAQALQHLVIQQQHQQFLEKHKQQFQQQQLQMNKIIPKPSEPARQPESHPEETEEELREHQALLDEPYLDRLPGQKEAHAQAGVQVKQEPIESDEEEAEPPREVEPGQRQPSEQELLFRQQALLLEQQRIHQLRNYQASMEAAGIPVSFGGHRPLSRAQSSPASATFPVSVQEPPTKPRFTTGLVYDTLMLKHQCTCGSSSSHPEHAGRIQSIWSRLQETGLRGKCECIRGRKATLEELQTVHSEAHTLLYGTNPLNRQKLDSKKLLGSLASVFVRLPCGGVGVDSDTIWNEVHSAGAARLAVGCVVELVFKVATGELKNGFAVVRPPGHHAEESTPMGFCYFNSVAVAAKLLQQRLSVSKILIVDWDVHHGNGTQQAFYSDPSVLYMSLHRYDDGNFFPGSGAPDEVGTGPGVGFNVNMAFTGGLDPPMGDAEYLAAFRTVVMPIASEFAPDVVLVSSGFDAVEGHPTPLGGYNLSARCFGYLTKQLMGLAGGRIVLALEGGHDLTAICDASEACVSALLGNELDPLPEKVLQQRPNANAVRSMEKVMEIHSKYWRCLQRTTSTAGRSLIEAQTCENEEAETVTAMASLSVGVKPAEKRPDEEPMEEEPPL
Procedure, shortened: (§4)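 Outsourced HDAC isozyme panel run under proprietary protocols. Each compound was tested at 10 μM and 5 μM, using Class 2a HDAC substrate at 2 μM, with fluorescence read-out. […] IC50 range was bracketed from % inhibition at the two concentrations.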

Histone deacetylase 5 = Histone deacetylase 5 (Homo sapiens, UniProt Q9UQL6); experiment: Inhibition of recombinant C-terminal His-tagged human HDAC5 catalytic domain (656 to 1122 residues) expressed in baculovirus expression system using fluorogenic substrate by fluorescence assay; procedure, shortened: as §4
Sequence of Histone deacetylase 5 (Q9UQL6 whole entry, the tested form may be a part): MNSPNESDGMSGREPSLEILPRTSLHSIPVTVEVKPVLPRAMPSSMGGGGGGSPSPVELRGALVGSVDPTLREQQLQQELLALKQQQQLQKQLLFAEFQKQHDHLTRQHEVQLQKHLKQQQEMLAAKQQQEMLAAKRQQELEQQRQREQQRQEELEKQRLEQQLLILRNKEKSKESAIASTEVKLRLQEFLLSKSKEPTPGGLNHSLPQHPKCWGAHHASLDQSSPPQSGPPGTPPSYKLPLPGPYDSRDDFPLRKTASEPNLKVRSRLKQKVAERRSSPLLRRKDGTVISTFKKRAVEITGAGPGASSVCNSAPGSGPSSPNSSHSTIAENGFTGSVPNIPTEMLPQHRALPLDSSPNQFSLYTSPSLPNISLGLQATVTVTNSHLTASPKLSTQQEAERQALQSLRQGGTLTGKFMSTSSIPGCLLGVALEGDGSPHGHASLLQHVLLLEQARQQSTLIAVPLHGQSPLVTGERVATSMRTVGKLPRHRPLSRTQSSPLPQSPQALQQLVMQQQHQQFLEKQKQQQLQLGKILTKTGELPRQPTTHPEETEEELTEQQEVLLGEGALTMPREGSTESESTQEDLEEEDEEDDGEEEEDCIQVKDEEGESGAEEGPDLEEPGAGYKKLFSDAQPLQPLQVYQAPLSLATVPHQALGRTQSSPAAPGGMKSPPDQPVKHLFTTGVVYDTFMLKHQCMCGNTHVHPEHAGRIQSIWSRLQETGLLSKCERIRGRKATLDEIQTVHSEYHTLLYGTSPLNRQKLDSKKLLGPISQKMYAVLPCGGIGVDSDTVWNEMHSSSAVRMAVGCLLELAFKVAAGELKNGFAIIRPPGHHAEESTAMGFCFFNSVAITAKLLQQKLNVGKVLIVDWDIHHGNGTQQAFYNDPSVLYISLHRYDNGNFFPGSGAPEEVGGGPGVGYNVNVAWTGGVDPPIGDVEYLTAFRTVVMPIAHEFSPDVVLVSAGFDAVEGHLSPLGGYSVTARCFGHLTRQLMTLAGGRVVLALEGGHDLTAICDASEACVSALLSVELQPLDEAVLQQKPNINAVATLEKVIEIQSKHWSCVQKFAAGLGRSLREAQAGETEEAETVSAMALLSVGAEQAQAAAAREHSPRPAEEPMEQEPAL

Histone deacetylase 7 = Histone deacetylase 7 (Homo sapiens, UniProt Q8WUI4); experiment: Inhibition of recombinant N-terminal GST-tagged human HDAC7 (518 to end residues) expressed in baculovirus expression system using fluorogenic substrate by fluorescence assay; procedure, shortened: as §4
Histone deacetylase 8 = Histone deacetylase 8 (Homo sapiens, UniProt Q9BY41); experiment: Inhibition of recombinant full length C-terminal His-tagged human HDAC8 expressed in baculovirus expression system using fluorogenic substrate by fluorescence assay; procedure, shortened: as §4
Histone deacetylase 9 = Histone deacetylase 9 (Homo sapiens, UniProt Q9UKV0); experiment: Inhibition of recombinant C-terminal His-tagged human HDAC9 (604 to 1066 residues) expressed in baculovirus expression system using fluorogenic substrate by fluorescence assay; procedure, shortened: as §4
Sequence of Histone deacetylase 9 (Q9UKV0 whole entry, the tested form may be a part): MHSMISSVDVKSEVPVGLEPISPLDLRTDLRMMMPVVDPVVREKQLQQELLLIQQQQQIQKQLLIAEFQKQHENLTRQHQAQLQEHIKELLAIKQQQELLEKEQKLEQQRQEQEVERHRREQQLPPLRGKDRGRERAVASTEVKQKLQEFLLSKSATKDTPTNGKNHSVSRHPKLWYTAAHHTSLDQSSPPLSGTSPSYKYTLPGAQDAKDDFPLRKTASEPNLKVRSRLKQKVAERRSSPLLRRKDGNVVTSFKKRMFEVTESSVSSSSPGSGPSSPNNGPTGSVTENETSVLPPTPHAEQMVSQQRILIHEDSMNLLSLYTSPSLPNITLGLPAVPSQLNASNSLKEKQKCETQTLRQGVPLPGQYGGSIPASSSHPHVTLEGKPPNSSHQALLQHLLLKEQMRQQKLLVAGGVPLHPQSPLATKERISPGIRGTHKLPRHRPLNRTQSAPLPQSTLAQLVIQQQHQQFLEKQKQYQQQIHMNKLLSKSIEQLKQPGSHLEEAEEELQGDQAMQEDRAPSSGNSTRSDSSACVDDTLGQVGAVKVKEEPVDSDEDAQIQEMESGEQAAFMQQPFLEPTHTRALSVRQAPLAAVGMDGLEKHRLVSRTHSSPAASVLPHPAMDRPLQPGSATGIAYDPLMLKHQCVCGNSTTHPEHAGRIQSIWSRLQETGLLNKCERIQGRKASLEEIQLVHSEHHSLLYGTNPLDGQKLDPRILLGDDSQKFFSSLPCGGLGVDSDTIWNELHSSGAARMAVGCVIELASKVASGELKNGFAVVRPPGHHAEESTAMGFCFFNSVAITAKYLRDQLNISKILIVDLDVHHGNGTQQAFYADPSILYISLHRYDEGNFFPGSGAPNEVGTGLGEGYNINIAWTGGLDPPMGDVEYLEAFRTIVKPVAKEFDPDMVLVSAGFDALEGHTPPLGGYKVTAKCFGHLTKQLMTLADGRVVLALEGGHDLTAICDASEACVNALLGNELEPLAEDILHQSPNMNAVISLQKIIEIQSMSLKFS

[6] = target: Polyamine deacetylase HDAC10 (Homo sapiens, UniProt Q969S8); experiment: Inhibition of recombinant N-terminal FLAG-tagged human HDAC10 (2 to 631 residues) expressed in baculovirus expression system using fluorogenic substrate by fluorescence assay; procedure, shortened: as §1
Histone deacetylase 11 = Histone deacetylase 11 (Homo sapiens, UniProt Q96DB2); experiment: Inhibition of full length recombinant human HDAC11 expressed in baculovirus expression system using fluorogenic substrate by fluorescence assay; procedure, shortened: as §4
[7] = target: Protein deacetylase HDAC6 (Homo sapiens, UniProt Q9UBN7); experiment: Inhibition of recombinant full length N-terminal GST-tagged human HDAC6 expressed in baculovirus expression system using fluorogenic substrate by fluorescence assay; procedure, shortened: as §1
Sequence of Protein deacetylase HDAC6 (Q9UBN7 whole entry): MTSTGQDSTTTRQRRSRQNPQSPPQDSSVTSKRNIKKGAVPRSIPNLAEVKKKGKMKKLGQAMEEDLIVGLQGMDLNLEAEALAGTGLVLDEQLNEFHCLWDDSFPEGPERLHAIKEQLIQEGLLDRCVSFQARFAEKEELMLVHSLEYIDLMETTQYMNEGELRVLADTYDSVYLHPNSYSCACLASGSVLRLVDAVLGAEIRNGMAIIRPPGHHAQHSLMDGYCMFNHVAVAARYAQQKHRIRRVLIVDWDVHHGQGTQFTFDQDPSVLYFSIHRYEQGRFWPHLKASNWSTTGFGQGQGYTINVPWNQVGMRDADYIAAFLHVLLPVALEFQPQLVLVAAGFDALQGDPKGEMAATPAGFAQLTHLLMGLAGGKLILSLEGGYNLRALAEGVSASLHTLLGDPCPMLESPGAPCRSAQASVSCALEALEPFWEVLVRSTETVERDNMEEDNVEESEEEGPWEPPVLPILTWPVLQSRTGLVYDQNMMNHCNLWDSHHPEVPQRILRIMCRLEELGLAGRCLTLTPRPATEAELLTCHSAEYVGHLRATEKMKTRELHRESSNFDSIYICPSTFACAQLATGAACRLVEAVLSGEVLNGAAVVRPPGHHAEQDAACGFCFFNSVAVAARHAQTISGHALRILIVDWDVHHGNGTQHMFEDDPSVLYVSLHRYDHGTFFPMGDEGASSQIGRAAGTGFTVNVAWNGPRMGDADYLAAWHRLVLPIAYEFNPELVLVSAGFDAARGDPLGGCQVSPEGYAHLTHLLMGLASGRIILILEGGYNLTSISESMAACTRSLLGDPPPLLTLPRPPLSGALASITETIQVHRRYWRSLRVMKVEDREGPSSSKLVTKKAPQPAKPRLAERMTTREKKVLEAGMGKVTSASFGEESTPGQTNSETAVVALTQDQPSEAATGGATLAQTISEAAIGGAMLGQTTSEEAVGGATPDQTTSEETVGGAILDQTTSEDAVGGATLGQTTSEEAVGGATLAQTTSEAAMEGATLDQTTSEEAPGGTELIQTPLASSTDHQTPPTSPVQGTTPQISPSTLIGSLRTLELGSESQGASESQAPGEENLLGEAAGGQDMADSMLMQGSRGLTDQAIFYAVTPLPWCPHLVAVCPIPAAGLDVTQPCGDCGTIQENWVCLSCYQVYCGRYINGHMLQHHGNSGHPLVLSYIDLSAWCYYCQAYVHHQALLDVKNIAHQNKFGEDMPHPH

| SMILES | IC50 (Histone deacetylase 1) [µM] | IC50 (Histone deacetylase 2 [1]) [µM] | GI50 (HCT-116) [µM] | GI50 (MCF7) [µM] | GI50 (MDA-MB-231) [µM] | GI50 (MOLT-4) [µM] | GI50 (HuT78) [µM] | GI50 at 70 h [2] [µM] | IC50 (Histone deacetylase 2 [3]) [µM] | Activity [4] [%] | IC50 [5] [µM] | IC50 (Histone deacetylase 4) [µM] | IC50 (Histone deacetylase 5) [µM] | IC50 (Histone deacetylase 7) [µM] | IC50 (Histone deacetylase 8) [µM] | IC50 (Histone deacetylase 9) [µM] | IC50 [6] [µM] | IC50 (Histone deacetylase 11) [µM] | IC50 [7] [µM] |
| --- | --- | --- | --- | --- | --- | --- | --- | --- | --- | --- | --- | --- | --- | --- | --- | --- | --- | --- | --- |
| O=C(CCCC(=O)NCCc1ccccc1)NO | 5 to 10 | > 1 | > 50 | > 50 | > 50 | > 50 | > 50 | > 50 | 5 to 10 | 113 | 5 to 10 | 5 to 10 | > 10 | > 10 | 5 to 10 | 5 to 10 | 5 to 10 | 5 to 10 | < 5 |
| O=C(CCCNC(=S)N1CCCC1=O)NCCc1ccccc1 | – | > 1 | > 50 | > 50 | > 50 | > 50 | > 50 | > 50 | – | 94 | – | – | – | – | – | – | – | – | – |
| O=C(CCCNC(=O)OCCF)NCCc1ccccc1 | – | > 1 | > 50 | > 50 | > 50 | > 50 | > 50 | > 50 | – | 92 | – | – | – | – | – | – | – | – | – |
| CCNC(=O)NCCCC(=O)NCCc1ccccc1 | – | > 1 | > 50 | > 50 | > 50 | > 50 | > 50 | > 50 | – | 106 | – | – | – | – | – | – | – | – | – |
| CCOC(=O)NCCCC(=O)Nc1ccc(O[Si](C)(C)C(C)(C)C)cc1 | – | > 1 | > 50 | 13.8 | > 50 | > 50 | > 50 | > 50 | – | 171 | – | – | – | – | – | – | – | – | – |
| CCOC(=O)NCCC(=O)NCCCCc1ccccc1 | – | > 1 | > 50 | > 50 | > 50 | > 50 | > 50 | > 50 | – | 83 | – | – | – | – | – | – | – | – | – |
| CCOC(=O)NCC(=O)NCCCCc1ccccc1 | – | > 1 | > 50 | > 50 | > 50 | > 50 | > 50 | > 50 | – | 81 | – | – | – | – | – | – | – | – | – |
| CCOC(=O)NCCC(=O)NCCc1ccccc1 | – | > 1 | > 50 | > 50 | > 50 | > 50 | > 50 | > 50 | – | 91 | – | – | – | – | – | – | – | – | – |
| CCOC(=O)NCCCC(=O)N[C@@H](Cc1ccccc1)C(=O)OC | – | > 1 | > 50 | > 50 | > 50 | > 50 | > 50 | > 50 | – | 90 | – | – | – | – | – | – | – | – | – |
| CCOC(=O)NCC(=O)NCCc1ccccc1 | – | > 1 | > 50 | > 50 | > 50 | > 50 | > 50 | > 50 | – | 86 | – | – | – | – | – | – | – | – | – |
| CCOC(=O)NCCCCCC(=O)NCCc1ccccc1 | – | > 1 | > 50 | > 50 | > 50 | > 50 | > 50 | > 50 | – | 98 | – | – | – | – | – | – | – | – | – |
| C#CCOC(=O)NCCCC(=O)NCCc1ccccc1 | – | > 1 | > 50 | > 50 | > 50 | > 50 | > 50 | > 50 | – | 105 | – | – | – | – | – | – | – | – | – |
| CCCC(=O)NCCCC(=O)NCCc1ccccc1 | – | > 1 | > 50 | > 50 | > 50 | > 50 | > 50 | > 50 | – | 101 | – | – | – | – | – | – | – | – | – |
| CCOC(=O)NCCc1ccccc1 | – | > 1 | > 50 | > 50 | > 50 | > 50 | > 50 | > 50 | – | 90 | – | – | – | – | – | – | – | – | – |
| CCCCOC(=O)NCCCC(=O)NCCc1ccccc1 | – | > 1 | > 50 | > 50 | > 50 | > 50 | > 50 | > 50 | – | 101 | – | – | – | – | – | – | – | – | – |
| COC(=O)NCCCC(=O)NCCc1ccccc1 | – | > 1 | > 50 | > 50 | > 50 | > 50 | > 50 | > 50 | – | 81 | – | – | – | – | – | – | – | – | – |
| CCOC(=O)NCCCC(=O)NCCNC(=O)OC(C)(C)C | – | > 1 | > 50 | > 50 | > 50 | > 50 | > 50 | > 50 | – | 95 | – | – | – | – | – | – | – | – | – |
| CCOC(=O)NCCCCC(=O)NCc1ccccc1 | – | > 1 | > 50 | > 50 | > 50 | > 50 | > 50 | > 50 | – | 93 | – | – | – | – | – | – | – | – | – |
